Screens as filed in PubChem BioAssay.
PAFAH2 inh = inhibitors of human PAFAH2. recombinant PAFAH2, FP-rhodamine activity probe, fluorescence polarization. 340,000 compounds, 0.99% hits. inhibition, % at 3.39 µM;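 active means inhibition above the mean over all tested compounds plus 3 SD, cut at about 30% in these data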;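 further: inhibitors block probe labeling of enzyme so polarization drops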
pPAFAH inh = pPAFAH (human) enzyme inhibition | inhibition, % at 3.39 µM | recombinant pPAFAH, FP-rhodamine probe fluorescence polarization | Q13093 | 330,000 compounds, 1.5% hits;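 active means inhibition above the mean inhibition across the screen plus 3 SD, cut at about 25% in these data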;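 further: inhibitors block binding of the rhodamine activity-based probe so polarization drops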
PAFAH1B2 inh = inhibitors of human PAFAH1B2; P68402; recombinant PAFAH1B2, FP-rhodamine activity probe, fluorescence polarization; inhibition, % at 3.39 µM; 340,000 compounds, 1.2% hits; AID 492953;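 active means inhibition above the mean of all tested compounds plus 3 SD, cut at about 24% in these data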
Target sequence (P68402 whole entry, looked up): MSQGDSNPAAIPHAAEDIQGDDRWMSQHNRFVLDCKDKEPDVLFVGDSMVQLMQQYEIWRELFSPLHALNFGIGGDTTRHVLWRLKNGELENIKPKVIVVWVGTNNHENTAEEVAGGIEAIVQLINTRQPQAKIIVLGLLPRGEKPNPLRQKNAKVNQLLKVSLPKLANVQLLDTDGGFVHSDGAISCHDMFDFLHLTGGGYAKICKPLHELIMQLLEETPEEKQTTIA
PAFAH1B3 FP inh = blocks human PAF acetylhydrolase 1B catalytic subunit 3; Q15102; recombinant PAFAH1B3, FP-rhodamine probe, fluorescence polarization; inhibition, % at 3.39 µM; 340,000 compounds, 0.28% hits; AID 492972;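 active means inhibition above the screen-wide average of all tested compounds plus 3 SD, cut at about 25% in these data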
Target sequence (Q15102 whole entry, looked up): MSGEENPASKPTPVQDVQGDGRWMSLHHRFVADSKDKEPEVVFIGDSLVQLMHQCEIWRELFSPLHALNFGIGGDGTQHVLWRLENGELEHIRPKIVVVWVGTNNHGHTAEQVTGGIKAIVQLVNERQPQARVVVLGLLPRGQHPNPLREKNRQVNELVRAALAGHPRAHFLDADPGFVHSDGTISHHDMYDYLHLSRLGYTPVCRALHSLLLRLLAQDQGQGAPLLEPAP
RBBP9 inh = blocks human serine hydrolase RBBP9. O75884. recombinant RBBP9, FP-Rh probe fluorescence polarization. AID 1515. inhibition, % at 7.94 µM. 220,000 compounds, 0.2% hits;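 active means inhibition above the campaign mean of all tested compounds plus 3 SD, cut at about 14% in these data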
Target sequence (O75884 whole entry, looked up): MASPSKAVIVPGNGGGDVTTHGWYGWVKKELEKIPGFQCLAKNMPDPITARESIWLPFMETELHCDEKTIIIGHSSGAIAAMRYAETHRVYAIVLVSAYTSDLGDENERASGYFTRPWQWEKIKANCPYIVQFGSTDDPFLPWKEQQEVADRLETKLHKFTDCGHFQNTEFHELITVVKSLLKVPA
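System: RBBP9 protein / Buffer or medium: Tris/NaCl buffer pH 8.0 with 0.1% Pluronic / Probe or stimulus: Serine-hydrolase probe FP-Rh, 375 nM pre-mixing / Dosing: 7.94 µM single dose, 0.794% DMSO / Times: enzyme-compound preincubation 30 min, then probe labeling 45 min, 25 °C / Technique: fluorescence polarization (mP), excitation 525 nm, emission 598 nm / Replication: singlicate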
A number is an active result. This is a sample that favours compounds with a hit; in the whole collection about 2.7% have one here.

`CCN(CC(=O)Nc1ccc(NC(C)=O)cc1)Cc1c(O)ccc2cc(Br)ccc12` gave PAFAH2 inh inactive, pPAFAH inh inactive, PAFAH1B2 inh 68 and PAFAH1B3 FP inh inactive.
Cc1ccc(S(=O)(=O)Nc2cccc(/C=C/C(=O)O)c2)cc1 was read as PAFAH2 inh inactive, pPAFAH inh inactive, PAFAH1B2 inh inactive, PAFAH1B3 FP inh inactive and RBBP9 inh inactive.
O=C(NNC(=O)C1CCN(S(=O)(=O)c2ccc(Cl)cc2)CC1)c1ccccc1 was read as PAFAH2 inh inactive, pPAFAH inh inactive, PAFAH1B2 inh 34, PAFAH1B3 FP inh inactive and RBBP9 inh inactive.
For O=C(CSc1ccc(Cl)cc1)Nc1ccc(N2CCN(C(=O)c3ccco3)CC2)cc1 the results were PAFAH2 inh inactive, pPAFAH inh inactive, PAFAH1B2 inh 25.9, PAFAH1B3 FP inh inactive and RBBP9 inh inactive.
O=C(COC(=O)C1CC1)Nc1ccc(Oc2ccccc2)cc1 was read as PAFAH2 inh 91, pPAFAH inh 27, PAFAH1B2 inh inactive, PAFAH1B3 FP inh inactive and RBBP9 inh inactive.
`Cc1cc(C(=O)OCC(=O)NCc2cccs2)ccc1[N+](=O)[O-]` gave PAFAH2 inh inactive, pPAFAH inh 31, PAFAH1B2 inh inactive and PAFAH1B3 FP inh inactive.
For COc1ccc(-c2sc3ccc(N4CCOCC4)cc3c2C#Cc2ccsc2)cc1 the results were PAFAH2 inh inactive, pPAFAH inh 27.6, PAFAH1B2 inh inactive and PAFAH1B3 FP inh inactive.
`CCOc1ccc2nc(NC(=O)CSc3nc(-c4ccccc4)c(C#N)c(=O)[nH]3)sc2c1` gave PAFAH2 inh inactive, PAFAH1B2 inh 82.5, PAFAH1B3 FP inh inactive and RBBP9 inh inactive.
For COC(=O)Cc1csc(Nc2ccc(F)c(Cl)c2)n1 the results were PAFAH2 inh inactive, pPAFAH inh 25, PAFAH1B2 inh inactive, PAFAH1B3 FP inh inactive and RBBP9 inh inactive.
For CC1CCCCN1S(=O)(=O)c1cnc(Cl)c(Br)c1 (stereo unspecified) the results were PAFAH2 inh inactive, pPAFAH inh inactive, PAFAH1B2 inh inactive, PAFAH1B3 FP inh inactive and RBBP9 inh inactive.
Screening Cc1oc2c(cc(NS(=O)(=O)c3ccc(C(C)C)cc3)c3ccccc32)c1C(=O)O returned PAFAH2 inh inactive, pPAFAH inh 32, PAFAH1B2 inh inactive and PAFAH1B3 FP inh inactive.
Cc1nc(Cl)c(C(=O)Nc2cccc(F)c2)c(C)c1Cl was read as PAFAH2 inh inactive, pPAFAH inh inactive, PAFAH1B2 inh inactive, PAFAH1B3 FP inh inactive and RBBP9 inh inactive.
For COc1ccc(C(=O)OCCCOC(=O)c2ccc(OC)cc2OC)c(OC)c1 the results were PAFAH2 inh inactive, pPAFAH inh inactive, PAFAH1B2 inh inactive and PAFAH1B3 FP inh inactive.
For CC(=O)OCCNc1cc(N2CCN(C)CC2)c2noc3c2c1C(=O)c1ccccc1-3 the results were PAFAH2 inh inactive, PAFAH1B2 inh inactive, PAFAH1B3 FP inh inactive and RBBP9 inh inactive.
`O=C(CCSc1ccc(F)cc1)NNC(=O)c1ccc([N+](=O)[O-])cc1` gave PAFAH2 inh inactive, pPAFAH inh inactive, PAFAH1B2 inh 28.5 and PAFAH1B3 FP inh inactive.
Screening CC(C)(C)c1ccc(/C=C/C(=O)N2CCN(c3ncccn3)CC2)cc1 returned PAFAH2 inh inactive, pPAFAH inh 32, PAFAH1B2 inh inactive, PAFAH1B3 FP inh inactive and RBBP9 inh inactive.
For O=C1C=C(c2cccc3c2oc2ccccc23)C[C@@H](c2ccc(F)cc2)C1 the results were PAFAH2 inh inactive, pPAFAH inh inactive, PAFAH1B2 inh inactive and PAFAH1B3 FP inh inactive.
For O=C(OC[C@H]1O[C@@H](OC(=O)c2cc(O)c(O)c(OC(=O)c3cc(O)c(O)c(O)c3)c2)[C@H](OC(=O)c2cc(O)c(O)c(OC(=O)c3cc(O)c(O)c(O)c3)c2)[C@@H](OC(=O)c2cc(O)c(O)c(OC(=O)c3cc(O)c(O)c(O)c3)c2)[C@@H]1OC(=O)c1cc(O)c(O)c(OC(=O)c2cc(O)c(O)c(O)c2)c1)c1cc(O)c(O)c(OC(=O)c2cc(O)c(O)c(O)c2)c1 the results were pPAFAH inh 70.2.
COc1ccccc1-n1cnc2cc(NS(=O)(=O)c3ccc(Br)cc3)ccc21 was read as PAFAH2 inh inactive, pPAFAH inh inactive, PAFAH1B2 inh 25, PAFAH1B3 FP inh inactive and RBBP9 inh inactive.
CCOC(=O)N1CCC(NC(=O)c2cc(C(=O)Nc3ccc(OC)c(OC)c3)ccc2CO)CC1 was read as PAFAH2 inh inactive, pPAFAH inh inactive, PAFAH1B2 inh inactive, PAFAH1B3 FP inh inactive and RBBP9 inh inactive.
Screening N/C(=N\OC(=O)c1ccccc1Cl)c1cccc([N+](=O)[O-])c1 returned PAFAH2 inh inactive, pPAFAH inh inactive, PAFAH1B2 inh inactive and PAFAH1B3 FP inh inactive.
`COc1ccc(S(=O)(=O)N(C)CC(=O)NCc2ccc3c(c2)OCO3)cc1` gave PAFAH2 inh inactive, pPAFAH inh inactive, PAFAH1B2 inh inactive and PAFAH1B3 FP inh inactive.
Screening COC(=O)N/N=C/c1cc(OC)c(O)c([N+](=O)[O-])c1 returned PAFAH2 inh inactive, pPAFAH inh inactive, PAFAH1B2 inh inactive, PAFAH1B3 FP inh inactive and RBBP9 inh inactive.
`CN1CCN(CCNC(=O)c2ccc3nc(-c4ccc(F)cc4)c(-c4ccc(F)cc4)nc3c2)CC1` gave PAFAH2 inh inactive, pPAFAH inh inactive, PAFAH1B2 inh 27.7 and PAFAH1B3 FP inh inactive.
CCNC(=S)NNC(=O)c1cc(-c2cccc(OCC)c2)nc2ccccc12 was read as PAFAH2 inh inactive, pPAFAH inh inactive, PAFAH1B2 inh inactive, PAFAH1B3 FP inh inactive and RBBP9 inh inactive.
`O=C(Nc1ccc(NS(=O)(=O)c2ccccc2)cc1)c1ccccc1` gave PAFAH2 inh inactive, pPAFAH inh 34, PAFAH1B2 inh inactive and PAFAH1B3 FP inh inactive.
C=C[C@]1(C)C=C2CCC3[C@](C)(CCC[C@@]3(C)C(=O)O)C2CC1 (stereo partly specified) was read as PAFAH2 inh 43, pPAFAH inh inactive, PAFAH1B2 inh 68 and PAFAH1B3 FP inh inactive.
`Cc1ccccc1C(=O)N1CCN(c2ccc(NC(=O)CSc3ccc(Cl)cc3)cc2)CC1` gave PAFAH2 inh inactive, pPAFAH inh inactive, PAFAH1B2 inh 31.5, PAFAH1B3 FP inh inactive and RBBP9 inh inactive.
For Cc1ccc(OCCC(=O)OCC(=O)NC(=O)NCc2ccccc2)cc1 the results were PAFAH2 inh inactive, pPAFAH inh inactive, PAFAH1B2 inh inactive and PAFAH1B3 FP inh inactive.
NS(=O)(=O)c1ccc(N/N=C/c2ccc(O)cc2O)c([N+](=O)[O-])c1 was read as PAFAH2 inh inactive, pPAFAH inh inactive, PAFAH1B2 inh inactive, PAFAH1B3 FP inh inactive and RBBP9 inh inactive.
`S=c1[nH]nc(-c2cc(-c3ccccc3)n[nH]2)n1/N=C/C=C/c1ccco1` gave pPAFAH inh 26 and RBBP9 inh inactive.
Screening CCOC(=O)C1CCN(C(=O)Nc2ccc3nc(-c4ccco4)c(-c4ccco4)nc3c2)CC1 returned PAFAH2 inh inactive, pPAFAH inh 60, PAFAH1B2 inh inactive, PAFAH1B3 FP inh inactive and RBBP9 inh inactive.
`CCOc1ccc(OCCC(=O)OCC(=O)NNC(=O)c2ccccc2)cc1` gave PAFAH2 inh inactive, pPAFAH inh 28, PAFAH1B2 inh inactive and PAFAH1B3 FP inh inactive.
